Source: ChEMBL document CHEMBL4043302, “Lead Diversification at the Nanomole Scale Using Liver Microsomes and Quantitative Nuclear Magnetic Resonance Spectroscopy: Application to Phosphodiesterase 2 Inhibitors” (J Med Chem, 2018)

What was measured:
[1] = (§1) Apparent permeability across RRCK cells after 1.5 hrs; type: ADME, cell-based, Canis lupus familiaris, MDCKII-LE; details: dog, MDCK
[2] = Metabolic stability in human hepatocytes at 1 uM after 0.5 to 4 hrs by HPLC-HRMS method; type: ADME, cell-based, Hepatocyte
Outline: (§2)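 Compound at 1 µM was dried from d6-DMSO and redissolved in Williams E medium. Pooled human hepatocytes were added at 680000 cells/mL. Samples were quenched in water/CH3CN (2:1) with 2% formic acid and clozapine as internal standard, then analysed by HPLC-HRMS in positive-ion full scan. k came from the slope of ln peak-area ratio versus time; CLint = k / cell concentration. Non-specific binding was not measured.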

[3] = Drug level in hamster liver microsomes treated with 7-(1,3-Dimethyl-5-(4-(trifluoromethyl)phenyl)-1H-pyrazol-4-yl)-5-(methoxymethyl)-2-methylimidazol[5,1-f ][1,2,4]triazin-4-(3H)-one at 20 uM after 1 hr by UHPLC-UV-HRMS method; type: ADME, microsome; details: cricetinae
Outline: (§3)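 Preparative incubation: substrate 20 µM with liver microsomes (2 mg/mL) of the listed species in 0.1 M potassium phosphate, pH 7.5, with MgCl2 3.3 mM and NADPH 1.3 mM. Run at 37°C in a shaking water bath and stopped with an equal volume of CH3CN. Products were fractionated by HPLC and quantified by qNMR in d6-DMSO.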

[4] = Intrinsic clearance in human hepatocytes assessed per million cells at 1 uM after 0.5 to 4 hrs by HPLC-HRMS method; type: ADME, cell-based, Hepatocyte; details: for hepatocyte CLint at 1 µM: human hepatocytes, read-out: CLH; for CLint: hepatocytes, 1 µM; outline: as §2
Liver [5] = assay: Drug level in human liver microsomes treated with 2-(3,4-dimethoxybenzyl)-7-((2S,3R)-2-hydroxy-6-phenylhexan-3-yl)-5-methylimidazo[1,5-f][1,2,4]triazin-4(3H)-one at 20 uM after 1 hr by UHPLC-UV-HRMS method; type: ADME, microsome; outline: as §3
[6] = target: cGMP-dependent 3',5'-cyclic phosphodiesterase (Homo sapiens, UniProt O00408); assay: Inhibition of human PDE2A1 using 3',5'-[3H]cGMP as substrate after 30 mins by scintillation proximity assay
[7] = Drug level in cynomolgus monkey liver microsomes treated with 7-(1,3-Dimethyl-5-(5-(trifluoromethyl)pyridine-2-yl)-1H-pyrazol-4-yl)-2,5-dimethylimidazo[5,1-f ][1,2,4]triazin-4(3H)-one at 20 uM after 1.2 hrs by UHPLC-UV-HRMS method; type: ADME, Macaca fascicularis, microsome; outline: as §3
[8] = Drug level in rabbit liver microsomes treated with 7-(1,3-Dimethyl-5-(3-methyl-4-(trifluoromethyl)phenyl)-1H-pyrazol-4-yl)-2,5-dimethylimidazo[5,1-f ][1,2,4]triazin-4(3H)-one at 20 uM after 1 hr by UHPLC-UV-HRMS method; type: ADME, Oryctolagus cuniculus, microsome
Liver [9] = assay: Drug level in mouse liver microsomes treated with 7-(5-(4-Chlorophenyl)-1,3-dimethyl-1H-pyrazol-4-yl)-2,5-dimethylimidazo[5,1-f ][1,2,4]triazin-4(3H)-one at 20 uM after 1.5 hrs by UHPLC-UV-HRMS method; type: ADME, microsome; outline: as §3
Liver [10] = assay: Drug level in dog liver microsomes treated with 2-(3,4-dimethoxybenzyl)-7-((2R,3R)-2-hydroxy-6-phenylhexan-3-yl)-5-methylimidazo[1,5-f][1,2,4]triazin-4(3H)-one at 20 uM after 1 hr by UHPLC-UV-HRMS method; type: ADME, Canis lupus familiaris, microsome; outline: as §3
[11] = Drug level in hamster liver microsomes treated with 7-(5-(4-Methoxyphenyl)-1,3-dimethyl-1H-pyrazol-4-yl)-2,5-dimethylimidazo[5,1-f ][1,2,4]triazin-4(3H)-one at 20 uM after 1.5 hrs by UHPLC-UV-HRMS method; type: ADME, microsome; details: cricetinae; outline: as §3
[12] = Drug level in cynomolgus monkey liver microsomes treated with 5-(Difluoromethyl)-7-(1,3-dimethyl-5-(4-(trifluoromethyl)phenyl)-1H-pyrazol-4-yl)-2-methylimidazo[5,1-f ][1,2,4]triazin-4(3H)-one at 20 uM after 1.5 hrs by UHPLC-UV-HRMS method; type: ADME, Macaca fascicularis, microsome; outline: as §3
MDCKII-LE = assay: as §1; type: ADME, cell-based, Canis lupus familiaris; details: dog, mdckii-le, 1.5 h

Chain of cGMP-dependent 3',5'-cyclic phosphodiesterase (O00408 whole entry): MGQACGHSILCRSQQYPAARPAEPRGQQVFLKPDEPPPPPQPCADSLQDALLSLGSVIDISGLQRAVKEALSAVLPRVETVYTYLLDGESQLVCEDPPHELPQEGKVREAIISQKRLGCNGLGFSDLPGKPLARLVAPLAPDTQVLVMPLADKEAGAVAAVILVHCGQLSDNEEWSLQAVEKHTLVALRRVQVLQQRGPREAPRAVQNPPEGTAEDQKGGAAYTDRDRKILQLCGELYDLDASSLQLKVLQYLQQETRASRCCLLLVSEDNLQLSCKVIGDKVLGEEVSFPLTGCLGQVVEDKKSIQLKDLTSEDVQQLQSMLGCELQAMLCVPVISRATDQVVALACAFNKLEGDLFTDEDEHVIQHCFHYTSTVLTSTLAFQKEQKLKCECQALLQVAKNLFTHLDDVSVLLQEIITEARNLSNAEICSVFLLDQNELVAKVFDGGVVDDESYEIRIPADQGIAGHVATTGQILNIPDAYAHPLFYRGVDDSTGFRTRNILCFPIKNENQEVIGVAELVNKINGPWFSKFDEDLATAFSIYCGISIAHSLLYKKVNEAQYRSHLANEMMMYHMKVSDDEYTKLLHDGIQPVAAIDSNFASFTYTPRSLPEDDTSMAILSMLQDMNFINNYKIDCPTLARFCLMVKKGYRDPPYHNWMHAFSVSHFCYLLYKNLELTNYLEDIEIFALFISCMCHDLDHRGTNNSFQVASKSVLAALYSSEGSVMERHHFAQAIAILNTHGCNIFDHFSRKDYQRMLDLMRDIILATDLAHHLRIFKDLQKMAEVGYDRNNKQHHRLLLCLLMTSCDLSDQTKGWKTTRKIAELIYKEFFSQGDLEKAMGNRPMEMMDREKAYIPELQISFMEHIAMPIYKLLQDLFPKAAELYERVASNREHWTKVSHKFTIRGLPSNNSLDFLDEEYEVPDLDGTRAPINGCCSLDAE

Structure (SMILES) | Papp at 1.5 h [1] | Stability [2] | hepatocyte CLint at 1 µM [4] | other results
Cc1nn2c(-c3c(C)n[nH]c3-c3ccc(C(F)(F)F)cc3)nc(CO)c2c(=O)[nH]1 | 0.94 ×10⁻⁶ cm/s | Stable | – | Drug metabolism [3]: Metabolite_Detected
COc1ccc(Cc2nn3c([C@@H](CCC(O)c4ccccc4)[C@H](C)O)nc(C)c3c(=O)[nH]2)cc1O (some centres undefined) | 1.2 ×10⁻⁶ cm/s | – | 9.6 µL/min/1e6 cells | Drug metabolism (Liver [5]): Metabolite_Detected
COc1ccc(Cc2nn3c([C@@H](CCC(=O)c4ccccc4)[C@H](C)O)nc(C)c3c(=O)[nH]2)cc1OC | – | – | 32 µL/min/1e6 cells | Drug metabolism (Liver [5]): Metabolite_Detected
COc1cc(Cc2nn3c([C@@H](CCC(O)c4ccccc4)[C@@H](C)O)nc(C)c3c(=O)[nH]2)ccc1O (some centres undefined) | 1.2 ×10⁻⁶ cm/s | – | 13 µL/min/1e6 cells | Drug metabolism (Liver [10]): Metabolite_Detected
COc1ccc(Cc2nn3c([C@@H](CC(O)C(O)c4ccccc4)[C@@H](C)O)nc(C)c3c(=O)[nH]2)cc1OC (some centres undefined) | 0.56 ×10⁻⁶ cm/s | – | 2.4 µL/min/1e6 cells | Drug metabolism (Liver [10]): Metabolite_Detected
COc1ccc(Cc2nn3c([C@@H](C(O)CC(O)c4ccccc4)[C@H](C)O)nc(C)c3c(=O)[nH]2)cc1OC (some centres undefined) | – | – | 4.3 µL/min/1e6 cells | Drug metabolism (Liver [5]): Metabolite_Detected
COCc1nc(-c2c(C)nn(C)c2-c2ccc(C(F)(F)F)cc2)n2c1c(=O)[nH]c(C)[n+]2[O-] | 7.9 ×10⁻⁶ cm/s | – | 13 µL/min/1e6 cells | Drug metabolism [3]: Metabolite_Detected
COc1ccc(-c2[nH]nc(C)c2-c2nc(C)c3c(=O)[nH]c(C)nn23)cn1 | 1.1 ×10⁻⁶ cm/s | – | 1.9 µL/min/1e6 cells | Drug metabolism [11]: Metabolite_Detected
Cc1nn2c(-c3c(C)n[nH]c3-c3ccc(C(F)(F)F)cc3)nc(C(F)F)c2c(=O)[nH]1 | 10 ×10⁻⁶ cm/s | – | 6.4 µL/min/1e6 cells | Drug metabolism [12]: Metabolite_Detected
Cc1nn2c(-c3c(C)n[nH]c3-c3ccc(O)nc3)nc(C)c2c(=O)[nH]1 | < 0.5 ×10⁻⁶ cm/s | Stable | – | Drug metabolism [11]: Metabolite_Detected; IC50 [6]: > 2000 nM
COc1ccc(Cc2nn3c([C@@H](CCC(O)c4ccccc4)[C@@H](C)O)nc(C)c3c(=O)[nH]2)cc1O (some centres undefined) | 1.1 ×10⁻⁶ cm/s | – | 12 µL/min/1e6 cells | Drug metabolism (Liver [10]): Metabolite_Detected
COc1ccc(Cc2nn3c([C@@H](CCC(=O)c4ccccc4)[C@@H](C)O)nc(C)c3c(=O)[nH]2)cc1OC | 11 ×10⁻⁶ cm/s | – | 25 µL/min/1e6 cells | Drug metabolism (Liver [10]): Metabolite_Detected
COc1ccc(-c2[nH]nc(C)c2-c2nc(CO)c3c(=O)[nH]c(C)nn23)cn1 | < 0.5 ×10⁻⁶ cm/s | Stable | – | Drug metabolism [11]: Metabolite_Detected
COc1ccc(Cc2nn3c([C@@H](CCC(O)c4ccccc4)[C@@H](C)O)nc(C)c3c(=O)[nH]2)cc1OC (single isomer, unassigned; diastereomer 1) | 2 ×10⁻⁶ cm/s | – | 14 µL/min/1e6 cells | Drug metabolism (Liver [10]): Metabolite_Detected
COc1ccc(Cc2nn3c([C@@H](CCC(O)c4ccccc4)[C@H](C)O)nc(C)c3c(=O)[nH]2)cc1OC (single isomer, unassigned; diastereomer 2) | – | – | – | CLint [4]: 14 µL/min/1e6 cells; Papp (MDCKII-LE): 2.2 ×10⁻⁶ cm/s
Cc1nc(-c2cnn3c2CN(CC2CCCC2O)CC3)c2c(=O)[nH]cnn12 (single isomer, unassigned; diastereomer 2) | – | – | – | CLint [4]: 5.8 µL/min/1e6 cells; IC50 [6]: > 2000 nM
COc1ccc(Cc2nn3c([C@@H](CCC(O)c4ccccc4)[C@H](C)O)nc(C)c3c(=O)[nH]2)cc1OC (stereo in doubt) | 2.8 ×10⁻⁶ cm/s | – | 11 µL/min/1e6 cells | Drug metabolism (Liver [5]): Metabolite_Detected
COc1ccc(Cc2nn3c([C@@H](CCC(O)c4ccccc4)[C@@H](C)O)nc(C)c3c(=O)[nH]2)cc1OC (stereo in doubt) | – | – | – | CLint [4]: 17 µL/min/1e6 cells; Papp (MDCKII-LE): 2.2 ×10⁻⁶ cm/s

Continued, in another order:

Papp at 1.5 h [1] | Stability [2] | hepatocyte CLint at 1 µM [4] | Structure (SMILES) | other results
8.3 ×10⁻⁶ cm/s | Stable | – | Cc1nn2c(-c3c(C)nn(C)c3-c3ccc(C(F)(F)F)cc3)nc(CO)c2c(=O)[nH]1 | Drug metabolism [3]: Metabolite_Detected; IC50 [6]: 0.3 nM
1.2 ×10⁻⁶ cm/s | – | 14.7 µL/min/1e6 cells | Cc1nn2c(-c3c(C=O)nn(C)c3-c3ccc(C(F)(F)F)cn3)nc(C)c2c(=O)[nH]1 | Drug metabolism [7]: Metabolite_Detected
< 0.5 ×10⁻⁶ cm/s | Stable | – | Cc1nn2c(-c3c(C)nn(C)c3-c3ccc(C(F)(F)F)c(CO)c3)nc(CO)c2c(=O)[nH]1 | Drug metabolism [8]: Metabolite_Detected
4.9 ×10⁻⁶ cm/s | – | 15 µL/min/1e6 cells | Cc1nn2c(-c3c(C)nn(C)c3-c3ccc(Cl)cc3)nc(CO)c2c(=O)[nH]1 | Drug metabolism (Liver [9]): Metabolite_Detected
0.54 ×10⁻⁶ cm/s | Stable | – | Cc1nn2c(-c3c(CO)nn(C)c3-c3ccc(C(F)(F)F)cn3)nc(CO)c2c(=O)[nH]1 | Drug metabolism [7]: Metabolite_Detected
3 ×10⁻⁶ cm/s | – | 3.9 µL/min/1e6 cells | Cc1nn2c(-c3c(C)nn(C)c3-c3ccc(C(F)(F)F)c(CO)c3)nc(C)c2c(=O)[nH]1 | Drug metabolism [8]: Metabolite_Detected
13 ×10⁻⁶ cm/s | Stable | – | Cc1nn2c(-c3c(C)nn(C)c3-c3ccc(C(F)(F)F)c(C)c3)nc(CO)c2c(=O)[nH]1 | Drug metabolism [8]: Metabolite_Detected
1 ×10⁻⁶ cm/s | Stable | – | Cc1nn2c(-c3c(CO)nn(C)c3-c3ccc(C(F)(F)F)cc3)nc(CO)c2c(=O)[nH]1 | Drug metabolism [3]: Metabolite_Detected
1.7 ×10⁻⁶ cm/s | Stable | – | Cc1nn2c(-c3c(CO)nn(C)c3-c3ccc(C(F)(F)F)c(C)c3)nc(CO)c2c(=O)[nH]1 | Drug metabolism [8]: Metabolite_Detected
6.3 ×10⁻⁶ cm/s | – | 5.5 µL/min/1e6 cells | Cc1nn2c(-c3c(CO)nn(C)c3-c3ccc(C(F)(F)F)cc3)nc(C(F)F)c2c(=O)[nH]1 | Drug metabolism [12]: Metabolite_Detected
1.7 ×10⁻⁶ cm/s | Stable | – | Cc1nn2c(-c3c(C)nn(C)c3-c3ccc(C(F)(F)F)cn3)nc(CO)c2c(=O)[nH]1 | Drug metabolism [7]: Metabolite_Detected
0.55 ×10⁻⁶ cm/s | Stable | – | Cc1nn2c(-c3c(CO)nn(C)c3-c3ccc(C(F)(F)F)c(CO)c3)nc(C)c2c(=O)[nH]1 | Drug metabolism [8]: Metabolite_Detected
0.76 ×10⁻⁶ cm/s | Stable | – | COc1ccc(-c2c(-c3nc(CO)c4c(=O)[nH]c(C)nn34)c(C)nn2C)cn1 | Drug metabolism [11]: Metabolite_Detected
19 ×10⁻⁶ cm/s | – | 11 µL/min/1e6 cells | Cc1nn2c(-c3c(CO)nn(C)c3-c3ccc(Cl)cc3)nc(C)c2c(=O)[nH]1 | Drug metabolism (Liver [9]): Metabolite_Detected
< 0.5 ×10⁻⁶ cm/s | Stable | – | Cc1nn2c(-c3c(CO)nn(C)c3-c3ccc(C(F)(F)F)cn3)nc(C)c2c(=O)[nH]1 | Drug metabolism [7]: Metabolite_Detected
53 ×10⁻⁶ cm/s | Stable | – | Cc1nn2c(-c3c(C(=O)O)nn(C)c3-c3ccc(C(F)(F)F)c(C)c3)nc(C)c2c(=O)[nH]1 | Drug metabolism [8]: Metabolite_Detected
